This is an account of results in paper PMC10975586 (ACS Omega, 2024).

The target of experiment [1] is jack bean (JB) urease (Canavalia ensiformis, UniProt P07374). Briefly: Urease inhibitory assay. Particulars: for inhibition at 250 µM: read-out: inhibition (%) at 0.25 mM, JB urease; for inhibition at 250 µM / inhibition (%) at 0.25 mM: 0.25 mM, mean ± SEM, n = 3–4; for urease inhibitory profile (in words) / inhibition (%) at 0.25 mM: JB urease. Type of experiment: biochemical.

The target in experiment [2] is JB urease enzyme (Canavalia ensiformis, UniProt P07374). The experiment is described as follows: Kinetic analysis of JB urease inhibition. Type of experiment: biochemical, jack bean. Particulars: for Vmax: in presence of the inhibitor. The gist of the method: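 Jack bean urease (1 unit/well) in 50 mM phosphate buffer pH 7.4 is preincubated with test compound for 10 min at 37 °C. Urea is added from a 50 mM solution and the reaction runs 15 min. Phenol-alkali reagent stops it, and A630 is read after 10 min. Mode of inhibition, Km, Vmax and Ki come from double-reciprocal plots and nonlinear regression (mean ± SEM, n = 3).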
Sequence of JB urease enzyme (P07374 whole entry, looked up): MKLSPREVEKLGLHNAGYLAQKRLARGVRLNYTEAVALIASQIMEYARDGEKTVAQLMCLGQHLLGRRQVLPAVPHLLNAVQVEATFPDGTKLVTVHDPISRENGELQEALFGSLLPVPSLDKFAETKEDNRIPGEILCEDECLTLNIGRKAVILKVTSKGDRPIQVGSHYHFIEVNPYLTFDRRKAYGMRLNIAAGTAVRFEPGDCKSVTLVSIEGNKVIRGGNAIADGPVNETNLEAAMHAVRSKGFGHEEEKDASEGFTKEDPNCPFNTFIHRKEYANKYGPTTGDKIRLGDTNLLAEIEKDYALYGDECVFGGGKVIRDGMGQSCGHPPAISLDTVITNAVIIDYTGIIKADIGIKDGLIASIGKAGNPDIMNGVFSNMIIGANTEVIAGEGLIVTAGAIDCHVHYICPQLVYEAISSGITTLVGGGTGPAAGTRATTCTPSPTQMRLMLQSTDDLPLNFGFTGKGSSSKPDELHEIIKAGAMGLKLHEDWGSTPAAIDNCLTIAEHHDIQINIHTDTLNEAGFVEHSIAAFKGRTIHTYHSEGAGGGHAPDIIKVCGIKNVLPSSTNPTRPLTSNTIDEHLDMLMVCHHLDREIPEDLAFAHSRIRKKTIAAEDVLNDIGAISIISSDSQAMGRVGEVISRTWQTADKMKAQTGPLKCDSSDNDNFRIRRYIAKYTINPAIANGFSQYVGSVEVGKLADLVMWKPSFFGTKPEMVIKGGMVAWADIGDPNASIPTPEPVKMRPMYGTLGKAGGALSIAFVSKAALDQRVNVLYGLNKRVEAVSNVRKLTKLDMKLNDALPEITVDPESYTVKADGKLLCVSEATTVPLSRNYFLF

Values joined by “and” are separate entries in the source; they are usually repeats but may differ in a detail not shown here. Equal values may be shown once. “Also recorded” adds a separate entry of the source. Read-outs that look alike come from different tables or passages of the source.

Sequence of jack bean (JB) urease (P07374 whole entry, looked up): as above

Consider `N[C@@H](C(=O)N[C@@H]1C(=O)N2C(C(=O)O)=C(Cl)CS[C@H]12)c1ccccc1` [cefaclor], for which, in experiment [1], half-maximal inhibition (IC50) required 62.9 ± 0.78 µM and the inhibition at 250 µM worked out at 92.4 ± 1.53%.

Turning to `CC1=C(C(=O)O)N2C(=O)[C@@H](NC(=O)[C@H](N)c3ccc(O)cc3)[C@H]2SC1` [cefadroxil], in experiment [1], the IC50 is 21.4 ± 0.64 µM and the inhibition at 250 µM was 91.27 ± 0.85%.

Regarding `CC1=C(C(=O)O)N2C(=O)[C@@H](NC(=O)[C@H](N)c3ccccc3)[C@H]2SC1` [cefalexin], in experiment [1], half-maximal inhibition (IC50) was put at 145.8 ± 0.37 µM, the “urease inhibitory profile (in words)” value is “poor inhibitory potential” and the inhibition at 250 µM worked out at 72.5 ± 0.94%.

On to `CO/N=C(\C(=O)N[C@@H]1C(=O)N2C(C(=O)[O-])=C(C[N+]3(C)CCCC3)CS[C@H]12)c1csc(N)n1` [cefepime], for which, in experiment [1], the concentration for half-maximal inhibition (IC50) amounted to 78.65 ± 0.45 µM and the inhibition at 250 µM was determined as 73.3 ± 1.35%.

With `C=CC1=C(C(=O)O)N2C(=O)[C@@H](NC(=O)/C(=N\OCC(=O)O)c3csc(N)n3)[C@H]2SC1` [cefixime], in experiment [1], the IC50 was determined as 215.5 ± 0.76 µM, the “urease inhibitory profile (in words)” value is “poor inhibitory potential” and the inhibition at 250 µM worked out at 68.5 ± 1.85%.

Regarding `CCN1CCN(C(=O)N[C@@H](C(=O)N[C@@H]2C(=O)N3C(C(=O)O)=C(CSc4nnnn4C)CS[C@H]23)c2ccc(O)cc2)C(=O)C1=O` [cefoperazone], the inhibition at 250 µM in experiment [1] was 34.54 ± 0.26%.

As for `CO/N=C(\C(=O)N[C@@H]1C(=O)N2C(C(=O)O)=C(COC(C)=O)CS[C@H]12)c1csc(N)n1` [cefotaxime], in experiment [1], half-maximal inhibition (IC50) was put at 27.4 ± 0.74 µM and the inhibition at 250 µM came out at 81.9 ± 1.46%.

In the case of `COCC1=C(C(=O)O)N2C(=O)[C@@H](NC(=O)/C(=N\OC)c3csc(N)n3)[C@H]2SC1` [cefpodoxime], in experiment [1], the IC50 stood at 23.7 ± 0.82 µM and the inhibition at 250 µM was determined as 91.3 ± 1.86%.

`CC=CC1=C(C(=O)O)N2C(=O)[C@@H](NC(=O)[C@H](N)c3ccc(O)cc3)[C@H]2SC1` [cefprozil]: the “inhibition (%) at 0.25 mM” value in experiment [1] came to 42.76 ± 0.27%.

Consider `CC1=C(C(=O)O)N2C(=O)[C@@H](NC(=O)[C@H](N)C3=CCC=CC3)[C@H]2SC1` [cefradine], for which, in experiment [1], the concentration for half-maximal inhibition (IC50) came to 226.8 ± 0.95 µM and the inhibition at 250 µM was found to be 54.9 ± 1.54%.

`CC(C)(O/N=C(\C(=O)N[C@@H]1C(=O)N2C(C(=O)[O-])=C(C[n+]3ccccc3)CS[C@H]12)c1csc(N)n1)C(=O)O` [ceftazidime]: in experiment [1], half-maximal inhibition (IC50) was put at 123.6 ± 0.19 µM; the “inhibition (%) at 0.25 mM” value was 76.94 ± 1.57% and 49.52 ± 1.78%.

In the case of `CO/N=C(\C(=O)N[C@@H]1C(=O)N2C(C(=O)O)=CCS[C@H]12)c1csc(N)n1` [ceftizoxime], the inhibition at 250 µM in experiment [1] is 32.41 ± 0.24%.

In the case of `CO/N=C(\C(=O)N[C@@H]1C(=O)N2C(C(=O)O)=C(CSc3nc(=O)c(=O)[nH]n3C)CS[C@H]12)c1csc(N)n1` [ceftriaxone], in experiment [1], the half-inhibitory concentration (IC50) amounted to 157.4 ± 0.42 µM, the “urease inhibitory profile (in words)” value is given as “poor inhibitory potential” and the inhibition at 250 µM was 72.6 ± 0.98%.

For the compound `CO/N=C(\C(=O)N[C@@H]1C(=O)N2C(C(=O)O)=C(COC(N)=O)CS[C@H]12)c1ccco1` [cefuroxime], in experiment [1], half-maximal inhibition (IC50) required 241.5 ± 0.87 µM and the inhibition at 250 µM came out at 51.7 ± 1.56%.

As for `O=C(O)c1cn(C2CC2)c2cc(N3CCNCC3)c(F)cc2c1=O` [ciprofloxacin], in experiment [1], the half-maximal inhibitory concentration (IC50) came to 134.5 ± 0.52 µM, the “urease inhibitory profile (in words)” value is “weak enzyme inhibitors” and the inhibition at 250 µM is 78.3 ± 0.85%. In experiment [1] (listed as Ciprofloxacin), the “urease inhibitory profile (in words)” value was “weak urease inhibitions”.

As for `CO/N=C1\CN(c2nc3c(cc2F)c(=O)c(C(=O)O)cn3C2CC2)CC1CN` (stereo not shown) [gemifloxacin], in experiment [1], the IC50 worked out at 16.5 ± 0.85 µM and the inhibition at 250 µM came to 92.5 ± 1.35%.

With `C[C@H]1COc2c(N3CCN(C)CC3)c(F)cc3c(=O)c(C(=O)O)cn1c23` [levofloxacin], in experiment [2], affinity was put at a Ki of 4.91 µM. Also, in experiment [2] (JB urease), the maximum velocity amounted to 84.51 μm/min, the type of inhibition entry is recorded as “competitive inhibitors” and the “Vmax” value is 84.51 µM/min. The type of inhibition result in experiment [2] (JB urease, listed as Levofloxacin) is given as “competitive inhibition”. In experiment [1], the midpoint of inhibition, the IC50, lay at 7.24 ± 0.29 µM and the inhibition at 250 µM came to 81.92 ± 0.62%.

Consider `COc1c(N2C[C@@H]3CCCN[C@@H]3C2)c(F)cc2c(=O)c(C(=O)O)cn(C3CC3)c12` [moxifloxacin], for which, in experiment [1], the IC50 is 135.3 ± 0.39 µM, the “urease inhibitory profile (in words)” value is “weak urease inhibitions; also recorded: weak enzyme inhibitors” and the inhibition at 250 µM was 75.27 ± 0.74%.

`CC1COc2c(N3CCN(C)CC3)c(F)cc3c(=O)c(C(=O)O)cn1c23` (stereo not shown) [ofloxacin] gave an inhibition constant Ki in experiment [2] of 5.43 µM. In addition, in experiment [2] (JB urease), the type of inhibition entry was “competitive inhibition; also recorded: competitive inhibitors” and the “Vmax” value came to 86.62 µM/min. In addition, in experiment [1], half-maximal inhibition (IC50) was put at 13.2 ± 0.32 µM and the inhibition at 250 µM worked out at 83.67 ± 0.67%.

For the compound `C[C@@H]1CN(c2c(F)c(N)c3c(=O)c(C(=O)O)cn(C4CC4)c3c2F)C[C@H](C)N1` [sparfloxacin], in experiment [1], the half-inhibitory concentration (IC50) amounted to 213.9 ± 0.32 µM and the inhibition at 250 µM came out at 57.6 ± 0.62%.

Regarding `NC(N)=S` [thiourea], in experiment [2] (JB urease), the type of inhibition entry is listed as “competitive” and the “Vmax” value is 110.1 µM/min. In addition, the affinity in experiment [2] (JB urease, inhibitory constant) corresponds to a Ki of 19.7 µM. The “inhibition (%) at 0.25 mM” value in experiment [1] was 98.21 ± 0.18%.

The IC50 is the midpoint of a concentration-inhibition curve. A higher IC50 goes with weaker potency in that assay. What is called inhibition is the share of the control response that was lost under treatment. The Ki is the dissociation constant of the complex between target and ligand, obtained from inhibition or displacement. The low end stands for higher affinity, the high end for lower affinity. For orientation: Vmax means the rate approached at saturating substrate.
